Converted amounts (≈) assume the structure as drawn. A value given as a limit tells only on which side of the number the result lay.

The text below walks through data of ChEMBL document CHEMBL2401714, “New linezolid-like 1,2,4-oxadiazoles active against Gram-positive multiresistant pathogens” (Eur J Med Chem, 2013).

For data set [1], the system named is Staphylococcus aureus. Put plainly: Antibacterial activity against methicillin-resistant Staphylococcus aureus ATCC 700699 assessed as growth inhibition after 18 to 24 hrs by broth microdilution method. The format is functional. Summed up: (§1)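 CLSI broth microdilution: serial 2-fold dilutions of each compound in Mueller-Hinton broth, with DMSO as solvent. An equal volume of inoculum (1 × 10⁶ CFU/mL) is added to each well holding the dilutions. MIC is the lowest concentration causing no visible turbidity. Values are expressed in […]. Clinical MRSA collection isolates 433 and F511, and reference strain Mu50.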
On the technique in general: Broth dilution looks for growth in wells or tubes with falling amounts of substance.

Data set [2] has as its system Staphylococcus aureus. Put plainly: Antibacterial activity against methicillin-resistant Staphylococcus aureus F511 assessed as growth inhibition after 18 to 24 hrs by broth microdilution method. Type of data set: functional. Summed up: as §1
The test system of data set [3] is Staphylococcus aureus. Put plainly: Antibacterial activity against methicillin-resistant Staphylococcus aureus 433 assessed as growth inhibition after 18 to 24 hrs by broth microdilution method. Type of data set: functional. The essentials:
as §1

In data set [4] the test system is Staphylococcus aureus. Put plainly: Antibacterial activity against methicillin-susceptible Staphylococcus aureus ATCC 29213 assessed as growth inhibition after 18 to 24 hrs by broth microdilution method. The format is functional. Summed up: (§2)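 CLSI broth microdilution against S. aureus isolates. Two-fold serial dilutions were made in Mueller-Hinton broth, with DMSO as the compound solvent. An equal volume of inoculum (1 × 10⁶ CFU/mL) was added to each well. MIC was taken as the lowest concentration giving no visible turbidity of the medium.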

Data set [5] relates to Staphylococcus aureus. Put plainly: Antibacterial activity against methicillin-susceptible Staphylococcus aureus M923 assessed as growth inhibition after 18 to 24 hrs by broth microdilution method. Type of data set: functional. Summed up: as §2
Data set [6] in a line: Cytotoxicity against porcine PK-15 cells assessed as reduction of cell viability at 5 to 400 ug/ml by MTT assay. The settings on record: pig. The format is cell-based, Sus scrofa. The essentials:
(§3)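 Cells were exposed to increasing compound concentrations, with a DMSO solvent control. HepG2 and HaCaT were grown in DMEM, and PK15 in DMEM/M199 (1:1), all with 10% heat-inactivated fetal serum. MTT (5 mg/mL stock, 1.2 mM final) was added for 1 h 30 min at 37 °C. The reaction was stopped with 90% ethanol, cells were spun at 800 × g for 10 min, and A570 was read. Values are means ± S.E. of 3 experiments run in triplicate.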
A general note: Tetrazolium dyes change colour on reduction, which living cells bring about.

The test system of data set [7] is HaCaT. Put plainly: Cytotoxicity against human HaCaT cells assessed as cell death at 200 to 400 ug/ml by MTT assay relative to control. The format is cell-based. Summed up: as §3
The test system of data set [8] is HepG2. Put plainly: Cytotoxicity against human HepG2 cells assessed as reduction of cell viability at 5 to 400 ug/ml by MTT assay. Type of data set: cell-based. The essentials:
as §3

Data set [9] relates to HaCaT. Put plainly: Cytotoxicity against human HaCaT cells assessed as induction of cell death at => 25 ug/ml by MTT assay relative to control. The format is cell-based. The essentials:
as §3

The nature of data set [10]: Cytotoxicity against porcine PK-15 cells assessed as reduction of cell viability by MTT assay. The following applies: pig. Type of data set: cell-based, Sus scrofa. Summed up:
as §3

Data set [11] in a line: Cytotoxicity against porcine PK-15 cells assessed as reduction of cell viability at 100 ug/ml by MTT assay relative to control. The format is cell-based, Sus scrofa. The following applies: pig. Summed up: as §3
The test system of data set [12] is HaCaT. Put plainly: Cytotoxicity against human HaCaT cells assessed as reduction of cell viability at 5 ug/ml by MTT assay. The format is cell-based. The essentials: as §3
Data set [13] in a line: Cytotoxicity against porcine PK-15 cells assessed as reduction of cell viability at 200 to 400 ug/ml by MTT assay relative to control. The format is cell-based, Sus scrofa. The settings on record: pig. The essentials:
as §3

Data set [14] relates to HepG2. Put plainly: Cytotoxicity against human HepG2 cells assessed as reduction of cell viability at 50 ug/ml by MTT assay. The format is cell-based. The essentials:
as §3

Data set [15] is described as follows: Cytotoxicity against porcine PK-15 cells assessed as reduction of cell viability at 25 to 200 ug/ml by MTT assay. Type of data set: cell-based, Sus scrofa. The settings on record: pig. The essentials:
as §3

Data set [16] deals with HepG2. Put plainly: Cytotoxicity against human HepG2 cells assessed as reduction of cell viability at 400 ug/ml by MTT assay relative to control. The format is cell-based. Summed up:
as §3

Data set [17] in a line: Cytotoxicity against porcine PK-15 cells assessed as reduction of cell viability at 5 ug/ml by MTT assay relative to control. The format is cell-based, Sus scrofa. The following applies: pig. Summed up: as §3

`Cc1noc(-c2ccc(N3CC(Cn4cccn4)OC3=O)cc2F)n1` (racemic): the MIC in the data set on Staphylococcus aureus [1], with Staphylococcus aureus [2], with Staphylococcus aureus [3], with Staphylococcus aureus [4] and with Staphylococcus aureus [5] was more than 50 µg/mL throughout.
As for `Cc1noc(-c2ccc(N3CC(CN=[N+]=[N-])OC3=O)cc2)n1` (racemic), the MIC in the data set with Staphylococcus aureus [1], in the data set on Staphylococcus aureus [2], with Staphylococcus aureus [3], in the data set on Staphylococcus aureus [4] and in the data set with Staphylococcus aureus [5] was more than 50 µg/mL throughout.
As to `Cc1noc(-c2ccc(N3CC(Cn4cncn4)OC3=O)cc2F)n1` (racemic), the MIC with Staphylococcus aureus [1], in the data set with Staphylococcus aureus [2], in the data set on Staphylococcus aureus [3], in the data set on Staphylococcus aureus [4] and in the data set on Staphylococcus aureus [5] was more than 50 µg/mL in each case.
Regarding `Cc1noc(-c2ccc(N3CC(Cn4ccnc4)OC3=O)cc2F)n1` (racemic), the MIC in the data set on Staphylococcus aureus [1], with Staphylococcus aureus [2], in the data set with Staphylococcus aureus [3], with Staphylococcus aureus [4] and in the data set on Staphylococcus aureus [5] was more than 50 µg/mL throughout.
Turning to `Cc1noc(-c2ccc(N3CC(Cn4cncn4)OC3=O)cc2)n1` (racemic), the MIC with Staphylococcus aureus [1], in the data set with Staphylococcus aureus [2], with Staphylococcus aureus [3], with Staphylococcus aureus [4] and in the data set with Staphylococcus aureus [5] was more than 50 µg/mL each time.
Consider `CC(=O)NC[C@H]1CN(c2ccc(N3CCOCC3)c(F)c2)C(=O)O1` [LINEZOLID], for which the MIC was 0.8 µg/mL (≈ 2.37 µM) in the data set with Staphylococcus aureus [1]; 3.13 µg/mL (≈ 9.28 µM) with Staphylococcus aureus [2]; 1.6 µg/mL (≈ 4.74 µM) with Staphylococcus aureus [3]; not above 0.4 µg/mL with Staphylococcus aureus [4]; 3.13 µg/mL (≈ 9.28 µM) in the data set with Staphylococcus aureus [5]. Moreover, the values for the Activity result (in data set [6]; with HaCaT [7]; with HepG2 [8]) were “Non-toxic”, “Toxic” and “Non-toxic”, respectively.
As for `CC(=S)NCC1CN(c2ccc(-c3nc(C)no3)cc2)C(=O)O1` (racemic), the MIC was not above 0.4 µg/mL with Staphylococcus aureus [1]; 1.6 µg/mL (≈ 4.81 µM) in the data set with Staphylococcus aureus [2]; 1.6 µg/mL (≈ 4.81 µM) in the data set on Staphylococcus aureus [3]; 3.13 µg/mL (≈ 9.42 µM) in the data set on Staphylococcus aureus [4]; 1.6 µg/mL (≈ 4.81 µM) with Staphylococcus aureus [5]. In addition, the Activity in the data set on HaCaT [9] is given as more than 60%; in data set [10], “Dose-dependent effect”; in the data set on HepG2 [8], “Toxic”; in data set [11] it was 70%; in the data set on HaCaT [12], “Toxic”; in [13], more than 90%.
Take `Cc1noc(-c2ccc(N3CC(CI)OC3=O)cc2)n1` (racemic): the MIC with Staphylococcus aureus [1] is 50 µg/mL (≈ 130 µM); in the data set on Staphylococcus aureus [2], 50 µg/mL (≈ 130 µM); in the data set with Staphylococcus aureus [3], 25 µg/mL (≈ 64.9 µM); with Staphylococcus aureus [4], more than 50 µg/mL; in the data set with Staphylococcus aureus [5], more than 50 µg/mL.
Regarding `Cc1noc(-c2ccc(N3CC(CI)OC3=O)cc2F)n1` (racemic), the MIC with Staphylococcus aureus [1] is 50 µg/mL (≈ 124 µM); in the data set on Staphylococcus aureus [2], more than 50 µg/mL; in the data set with Staphylococcus aureus [3], 50 µg/mL (≈ 124 µM); in the data set with Staphylococcus aureus [4], more than 50 µg/mL; in the data set on Staphylococcus aureus [5], more than 50 µg/mL.
In the case of `Cc1noc(-c2ccc(N3CC(Cn4cccn4)OC3=O)cc2)n1` (racemic), the MIC with Staphylococcus aureus [1], with Staphylococcus aureus [2], in the data set on Staphylococcus aureus [3], in the data set with Staphylococcus aureus [4] and in the data set on Staphylococcus aureus [5] was more than 50 µg/mL in each case.
As to `Cc1noc(-c2ccc(N3CC(Cn4ccnc4)OC3=O)cc2)n1` (racemic), the MIC in the data set with Staphylococcus aureus [1], in the data set on Staphylococcus aureus [2], in the data set on Staphylococcus aureus [3], in the data set on Staphylococcus aureus [4] and in the data set with Staphylococcus aureus [5] was more than 50 µg/mL throughout.
On to `Cc1noc(-c2ccc(N3CC(CN=[N+]=[N-])OC3=O)cc2F)n1` (racemic), for which the MIC with Staphylococcus aureus [1], with Staphylococcus aureus [2], with Staphylococcus aureus [3], in the data set with Staphylococcus aureus [4] and in the data set on Staphylococcus aureus [5] was more than 50 µg/mL in each case.
`CC(=O)NCC1CN(c2ccc(-c3nc(C)no3)c(F)c2)C(=O)O1` (racemic): the MIC is 6.25 µg/mL (≈ 18.7 µM) in the data set with Staphylococcus aureus [1]; 12.5 µg/mL (≈ 37.4 µM) with Staphylococcus aureus [2]; 1.6 µg/mL (≈ 4.79 µM) in the data set with Staphylococcus aureus [3]; 12.5 µg/mL (≈ 37.4 µM) with Staphylococcus aureus [4]; 6.25 µg/mL (≈ 18.7 µM) in the data set with Staphylococcus aureus [5].
For `CC(=O)NCC1CN(c2ccc(-c3nc(C)no3)cc2)C(=O)O1` (racemic), the MIC with Staphylococcus aureus [1] came to 6.25 µg/mL (≈ 19.8 µM); in the data set on Staphylococcus aureus [2], 12.5 µg/mL (≈ 39.5 µM); with Staphylococcus aureus [3] it was 1.6 µg/mL (≈ 5.06 µM); with Staphylococcus aureus [4] it was 12.5 µg/mL (≈ 39.5 µM); in the data set on Staphylococcus aureus [5] it was 6.25 µg/mL (≈ 19.8 µM).
Turning to `CC(=S)NCC1CN(c2ccc(-c3nc(C)no3)c(F)c2)C(=O)O1` (racemic), the Activity entry was “Toxic” in the data set with HepG2 [14]; “Toxic” in data set [15]; 40% in the data set on HepG2 [16]; more than 50% in the data set on HaCaT [7]; less than 10% in data set [17]. For the same compound, the MIC in the data set with Staphylococcus aureus [1] was not above 0.4 µg/mL; with Staphylococcus aureus [2], 1.6 µg/mL (≈ 4.57 µM); in the data set on Staphylococcus aureus [3], 0.8 µg/mL (≈ 2.28 µM); with Staphylococcus aureus [4], 1.6 µg/mL (≈ 4.57 µM); with Staphylococcus aureus [5], 1.6 µg/mL (≈ 4.57 µM).

The MIC is the smallest concentration in the dilution series that meets the test's criterion for growth inhibition.
